Results collected from several papers.
Lines come from different studies, so protocols differ.

O=S(=O)(c1ccc(-c2ccc3nccc(Nc4ccncn4)c3c2)cc1)N1CCOCC1  concentration (female BALB/c mouse; plasma; intraperitoneal; 10 mg/kg; 4 h): 1350 ng/mL
c1ccc(-c2nc(N3CCC(c4ccccn4)C3)c3ccccc3n2)nc1 (stereo not shown)  concentration (female BALB/c mouse; plasma; oral; 50 mg/kg; 24 h): 63.5 ng/mL
O=S(=O)(c1cccc(C(F)(F)F)c1)N1c2cc(OCc3c(Cl)cncc3Cl)ccc2CC1C(F)(F)F (stereo not shown)  concentration (mouse; plasma; intraperitoneal; 10 mg/kg; 2 h): 600 nM
CC(C)CN(C[C@@H](O)[C@H](Cc1ccccc1)NC(=O)O[C@H]1CO[C@H]2OCC[C@H]21)S(=O)(=O)c1ccc(N)cc1  concentration (BALB/c mouse; plasma; intravenous; 2.5 mg/kg; 12 h): 0.33 ng/mL
COc1cc(F)c([C@@H]2CNC(=O)[C@H]2NC(=O)Nc2ccccc2)c(F)c1  concentration (C57BL/6 mouse; plasma; oral; 0.3 mg/kg; 2 h): 3 nM
O=S(=O)(c1cccc(C(F)(F)F)c1)N1CCc2ccc(OCc3c(Cl)cncc3Cl)cc21  concentration (mouse; plasma; intraperitoneal; 10 mg/kg; 2 h): 890 nM
O=C(O)C1CCN(c2ncc(-c3ccc4c(c3)OCCCO4)s2)CC1  concentration (male Swiss mouse; plasma; oral; 30 mg/kg; 8 h; single dose): 4540 ng/mL
Cc1c2ccnc(C(=O)N[C@H](C)CN(C)C)c2cc2c3cc(O)ccc3n(C)c12  concentration (male C57BL/6 mouse; brain; intraperitoneal; 10 mg/kg; 2 h; single dose): 80 nM
O=c1nc(N2CCN(CC3CCCCC3)CC2)sc2c([N+](=O)[O-])cc(C(F)(F)F)cc12  concentration (CD-1 mouse; plasma; oral; 100 mg/kg; 15 min): 2280 ng/mL
CC(C)Cc1nn(C)c(=O)c2c(SCCCO)n(Cc3cccc4ccccc34)cc12  concentration (mouse; lung; intraperitoneal; 20 mg/kg; 7 days; single dose): 0 nM
COc1cc(C)c(Sc2cnc(NC(=O)c3ccc(N4CCN(CCCCCCCNC(=O)COc5cccc6c5C(=O)N(C5CCC(=O)NC5=O)C6=O)CC4)cc3)s2)cc1C(=O)N1CCN(C(C)=O)CC1 (stereo not shown)  concentration (male C57BL/6 mouse; plasma; intraperitoneal; 10 mg/kg; 8 h; single dose): ~100 nM
CC(C)Oc1cccc(-c2cnc(N3CCC(C(N)=O)CC3)s2)c1  concentration (male Swiss mouse; plasma; oral; 30 mg/kg; 30 min; single dose): 416 ng/mL
CC(C)(Nc1nc(-c2ccccn2)nc2ccccc12)c1ccccn1  concentration (female BALB/c mouse; plasma; oral; 50 mg/kg; 8 h): 5860 ng/mL
